# Results taken from ChEMBL document CHEMBL1131024, “N-Arylalkyl pseudopeptide inhibitors of farnesyltransferase” (J Med Chem, 1998).
# pIC50: −log10 of the molar value.
# Legend:
# [1] = target: Protein farnesyltransferase (Homo sapiens, UniProt P49354+P49356); assay: Inhibition of [3H]FPP incorporation into recombinant human Ha-Ras by Farnesyltransferase; format: protein-complex assay
# Method in brief: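 FTase, either purified from bovine brain or homogeneous human recombinant, transferred [³H]FPP onto recombinant Ha-Ras. Total protein was acid-precipitated and protein-bound FPP was counted by scintillation. IC50 is the concentration inhibiting 50% of [³H]FPP incorporation.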
# [2] = target: Geranylgeranyl transferase type I (Bos taurus, UniProt P29702+Q5EAD5); assay: Inhibition of bovine Geranylgeranyl transferase type I; format: protein-complex assay
# [3] = tested on: NIH3T3; assay: Highest nontoxic concentration in NIH3T3 cells by MTT staining; format: functional, Mus musculus
# Method in brief: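 NIH 3T3 cells were exposed to compound for 48 h, and viability was read by MTT staining. The endpoint is the highest concentration the cells tolerated.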
# [4] = tested on: Rat1; assay: Inhibition of colony formation in Rat 1-v-ras-transformed cells in soft agar; format: functional
# Method in brief: (§1)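 Rat1 cells transformed by v-ras or v-raf were grown in soft agar for about 2 weeks, fed twice weekly. MIC is the minimum concentration reducing colony size and number relative to vehicle-treated controls.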
# [5] = target: Protein farnesyltransferase (Mus musculus, UniProt Q61239+Q8K2I1); assay: Inhibition of post-translational processing of v-Ras protein in NIH3T3 cells; format: functional, cell-based
# Method in brief: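 v-ras-transformed NIH 3T3 cells were incubated 24 h with compound or solvent control and labeled with [³⁵S]methionine over the final 20 h. Processed (farnesylated) Ras was resolved by SDS-PAGE. Lovastatin at 15 µM served as positive control.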
# [6] = tested on: Rat1; assay: Inhibition of colony formation in Rat 1-v-raf-transformed cells in soft agar; format: functional; method in brief: as §1
# [7] = target: T1, Protein farnesyltransferase (Bos taurus, UniProt P29702+P49355); assay: Inhibition of bovine brain Farnesyltransferase at 1 nM
# Method in brief: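 Bovine brain FTase at approximately 1 nM transferred [³H]FPP onto recombinant human Ha-Ras. Acid-precipitated protein-bound label was counted by scintillation. IC50 is the concentration giving 50% inhibition of incorporation.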
# [8] = target: T1, Protein farnesyltransferase; assay: Inhibition of bovine brain Farnesyltransferase at 10 pM; conditions: in the assay text read “at approximately 1 nM” for “at 10 pM”
Compound,pIC50 [1],pIC50 [2],other results
CC[C@@H](C)[C@@H](CN(C)[C@@H](Cc1ccccc1)C(=O)N[C@@H](CCO)C(=O)O)NC[C@@H](N)CS,5.80,–,–
CCC[C@@H](C(=O)N[C@@H](CCO)C(=O)O)N(C)C[C@@H](NC[C@@H](N)CS)[C@H](C)CC,7.68,4.37,–
CC[C@@H](C)[C@@H](CN(Cc1ccccc1)[C@@H](Cc1ccccc1)C(=O)N[C@@H](CCSC)C(=O)O)NC[C@@H](N)CS,5.85,–,–
CC[C@@H](C)[C@@H](C(=O)N[C@H]1CCOC1=O)N(C)C[C@@H](NC[C@@H](N)CS)[C@H](C)CC,–,–,CTE [3]: 500 µM; MIC [4]: 500 µM; pIC50 [5]: 4.60
CC[C@@H](C)[C@@H](CN(CC(=O)N[C@@H](CCO)C(=O)O)Cc1cccc2ccccc12)NC[C@@H](N)CS,9.91,8.00,–
CC[C@@H](C)[C@@H](CN(CC(=O)N[C@@H](CCSC)C(=O)OC)Cc1cccc2ccccc12)NC[C@@H](N)CS,–,–,MIC [6]: > 5 µM; CTE [3]: 5 µM; MIC [4]: 2.5 µM; pIC50 [5]: 6.30
CC[C@@H](C)[C@@H](CN[C@@H](Cc1ccccc1)C(=O)N[C@@H](CCO)C(=O)O)NC[C@@H](N)CS,–,5.00,pIC50 [7]: 7.59
CCC[C@H](NC[C@@H](NC[C@@H](N)CS)[C@H](C)CC)C(=O)N[C@@H](CCO)C(=O)O,–,5.00,pIC50 [8]: 7.57
CC[C@@H](C)[C@@H](CN(C)CC(=O)N[C@@H](CCO)C(=O)O)NC[C@@H](N)CS,–,5.00,pIC50 [8]: 7.08
CC[C@@H](C)[C@@H](CN(C)[C@H](C(=O)N[C@@H](CCSC)C(=O)O)[C@@H](C)CC)NC[C@@H](N)CS,7.60,5.33,–
CC[C@@H](C)[C@@H](CN[C@H](C(=O)N[C@@H](CCSC)C(=O)O)[C@@H](C)CC)NC[C@@H](N)CS,7.52,–,–
CC[C@@H](C)[C@H](NC[C@@H](NC[C@@H](N)CS)[C@H](C)CC)C(=O)N[C@H]1CCOC1=O,–,–,MIC [6]: > 1000 µM; CTE [3]: >1000 µM; MIC [4]: 1000 µM; pIC50 [5]: 4.00
CC[C@H](C)[C@H](NC[C@@H](NC[C@@H](N)CS)[C@@H](C)CC)C(=O)N[C@@H](CCO)C(=O)O,7.70,–,–
CCC(C)[C@@H](CN(CC(=O)N[C@@H](CCSC)C(=O)OC)Cc1ccccc1)NC[C@@H](N)CS (stereo partly specified),–,–,CTE [3]: 10 µM; pIC50 [5]: 7.00

# Now from value to compound, other results behind:
pIC50 [1],pIC50 [2],Compound,other results
8.32,5.24,CC[C@@H](C)[C@@H](CN[C@@H](Cc1ccccc1)C(=O)N[C@@H](CCSC)C(=O)O)NC[C@@H](N)CS,–
7.38,–,CC[C@@H](C)[C@@H](CN(C)[C@@H](Cc1ccccc1)C(=O)N[C@@H](CCSC)C(=O)O)NC[C@@H](N)CS,–
8.92,6.35,CC[C@@H](C)[C@@H](CN(CC(=O)N[C@@H](CCSC)C(=O)O)Cc1ccccc1)NC[C@@H](N)CS,–
8.66,4.41,CC[C@@H](C)[C@@H](CN(CC(=O)N[C@@H](CCSC)C(=O)O)Cc1ccccc1)NCCCS,–
